Screening data (PubChem BioAssay)
An excerpt weighted towards active compounds, which were near 2.6% of everything screened.
TNAP inh hiacc: TNAP (human) inhibition, high acceptor | purified TNAP, CDP-star luminescence, 1 M DEA | inhibition, % at 20 µM | hit rate 0.03% among 200,000;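 active = over 50% inhibition of tissue-nonspecific alkaline phosphatase at 20 µM in the single-dose screen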;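 note: plate controls were DMSO wells for no effect and EDTA-quenched wells as full inhibition for full effect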
Target sequence (P05186 whole entry, looked up): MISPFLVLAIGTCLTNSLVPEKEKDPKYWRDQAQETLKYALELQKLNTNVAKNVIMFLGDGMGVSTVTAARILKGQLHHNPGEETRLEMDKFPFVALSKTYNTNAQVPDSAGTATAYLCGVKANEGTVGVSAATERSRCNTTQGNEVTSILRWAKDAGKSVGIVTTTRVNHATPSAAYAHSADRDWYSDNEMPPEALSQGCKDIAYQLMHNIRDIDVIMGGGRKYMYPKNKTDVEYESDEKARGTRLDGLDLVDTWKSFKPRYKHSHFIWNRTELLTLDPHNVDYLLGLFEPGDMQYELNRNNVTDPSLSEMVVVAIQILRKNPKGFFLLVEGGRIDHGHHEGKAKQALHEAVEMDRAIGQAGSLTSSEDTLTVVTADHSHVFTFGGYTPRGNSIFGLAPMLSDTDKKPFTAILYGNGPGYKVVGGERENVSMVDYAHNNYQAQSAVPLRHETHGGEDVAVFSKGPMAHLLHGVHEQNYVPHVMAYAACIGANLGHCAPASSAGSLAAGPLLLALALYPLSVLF
Arbovirus inh: antivirals against arbovirus infection; inhibition, % at 10 µM; AID 1251; arbovirus infection cell-based antiviral screen; hit rate 0.37% among 200,000; in the data active = inhibition above about 30%
TNAP act hiacc: TNAP (human) activation, high acceptor; 200,000 tested, under 10 active; P05186; purified TNAP, CDP-star luminescence, 1 M DEA, 30 min; hits give high values; 0 = EDTA background, 1 = DMSO-only activity; activation factor at 20 µM;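 active = activation factor at least 2 at 20 µM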
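Test system – human TNAP · Doses – 20 µM single point · Incubation – 30 min, room temperature · Signal – luminescent substrate turnover signal · Read-out basis – activation factor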
TNAP inh noacc: blocks human TNAP activity with no phosphate acceptor present; purified TNAP, CDP-star luminescence, 30 min; AID 1012; P05186; hit rate 0.26% among 200,000; inhibition, % at 20 µM;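 active = tissue-nonspecific alkaline phosphatase inhibition above about 50% at 20 µM in the single-dose screen, limit read from the data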;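 note: 0% = DMSO negative control and 100% = EDTA positive control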
WT yeast gro inh: growth inhibition of WT yeast, mitochondrial fusion screen; mitochondrial fusion phenotypic screen, WT strain; inhibition, % at 10 µM; hit rate 2.1% among 190,000; AID 1362; in the data active = inhibition above about 58%; tested in S. cerevisiae
Starred values were filed as active, the others as inactive.

SMILES | TNAP inh hiacc | Arbovirus inh | TNAP act hiacc | TNAP inh noacc | WT yeast gro inh
Cc1nc(Nc2ccc(Cl)cc2Cl)sc1C(=O)Nc1ccccc1 | -1 | -25 | 1 | -10 | 71*
CCOc1cc(S(=O)(=O)N2CCC(C(N)=O)CC2)ccc1F | -3 | 0 | 1 | -8 | 3
Cc1ccc(S(=O)(=O)N(CC(=O)NCCC2=CCCCC2)Cc2ccccc2F)cc1 | -7 | -25 | 1.1 | -4 | 61*
O=C(C[n+]1ccc(C(=O)NCc2ccccc2)cc1)c1ccc(OC(F)F)cc1 | 3 | 7 | 1 | 3 | -1
O=C(Nc1ccccc1)c1nc2ccccc2s1 | -3 | 7 | 1 | -6 | 29
Cc1nn(-c2cc(N3CCCCC3)ccc2N)c(=O)c2ccccc12 | -3 | 11 | 1 | 0 | 1
O=C(Nc1nc(-c2cccs2)c(-c2cccs2)s1)C1CCCC1 | -2 | -13 | 1 | -21 | 72*
Clc1ccccc1C1=Nn2c(nnc2-c2ccncc2)SC1 | -5 | 59* | 1.1 | -11 | 20
O=C(CCCNC(=O)/C(=C\c1ccc(F)cc1)NC(=O)c1ccccc1)OCc1ccccc1 | -5 | -4 | 1.1 | -8 | -5
O=C(COc1ccc(Cl)cc1Cl)N1CCCN(C(=O)COc2ccc(Cl)cc2Cl)CC1 | -1 | -34 | 1 | -2 | 76*
CCc1sc(C(=O)Nc2cccc(C(C)=O)c2)cc1C | -2 | 4 | 1 | -11 | 34
COc1cc(NC2c3ncccc3C(=O)N2Cc2ccco2)cc(OC)c1OC (stereo not given) | 0 | -2 | 1 | -5 | -1
COc1ccc(OC)c(-c2cc(C(=O)Nc3c(C)nn(Cc4ccc(Cl)cc4)c3C)no2)c1 | 5 | 27 | 1 | -4 | 46
COC(=O)c1cccc(NC(=S)NCc2ccc(Cl)cc2)c1 | 2 | 3 | 1 | -16 | 15
CCCCCc1nnc(NC(=O)C2COc3ccccc3O2)s1 (stereo not given) | -2 | 46* | 1 | 2 | 25
Cc1cc(N2CCCCC2)n2ncc(-c3ccc(Cl)cc3)c2n1 | -7 | -6 | 1.1 | 2 | 58*
COc1cc(OC)cc(C(=O)Nc2cccc(N3CCCC3)c2)c1 | 2 | 0 | 1 | -7 | 4
COc1cccc(-c2nnc3sc(-c4ccccc4)nn23)c1 | -4 | -15 | 1 | -8 | 3
C/C(N)=C(/C#N)C(=O)CSc1ccccc1F | -3 | 3 | 1 | -5 | -13
O=C(c1cccs1)N1N=C(c2ccccc2)CC1c1ccccc1 (stereo not given) | -2 | -23 | 1 | -7 | 67*
CN1CCN(CCCNC(=O)c2ccc(/C=C3/Sc4ccccc4N(Cc4cccc(Cl)c4)C3=O)cc2)CC1 | -4 | -30 | 1 | 0 | 97*
O=C(N/N=C/C=C/c1ccccc1[N+](=O)[O-])c1cc(-c2ccccc2)n[nH]1 | 7 | 6 | 0.9 | 64* | 1
Cc1nc2sccn2c(=O)c1CCN1CCC(=C(c2ccc(F)cc2)c2ccc(F)cc2)CC1 | 5 | -44 | 1 | 0 | 79*
CCOC(=O)Cc1csc(NC(=O)CSc2nc(-c3ccccc3)c(C#N)c(=O)[nH]2)n1 | -4 | 4 | 1 | -7 | -9
Cc1nn(-c2ccccc2)c(C)c1C(=O)Nc1nnc(-c2ccco2)o1 | 0 | -16 | 1 | -33 | 4
SMILES | TNAP inh hiacc | Arbovirus inh | TNAP act hiacc | TNAP inh noacc | WT yeast gro inh
COc1ccc(CC(=O)Nc2ccc(S(=O)(=O)NC(C)C)cc2)cc1 | -6 | 7 | 1.1 | -11 | -16
COc1ccc(C(=O)Nc2ccccc2C(=O)O)cc1Cl | 2 | 56* | 1 | -5 | 25
O=C(/C=C/c1c(Cl)nc2ccccn12)Nc1ccc(F)cc1 | -3 | -3 | 1 | -12 | 2
CCc1ccc(OCc2n[nH]c(=S)n2Cc2ccccc2)cc1 | 1 | 3 | 1 | 25 | 65*
C/C(=N/NC(=O)C(=O)N/N=C(/C)c1ccccc1)c1ccccc1 | -1 | -1 | 1 | -58 | -3
CCCCCCn1c(=O)c(Cc2ccccc2)c(O)c2ccccc21 | -3 | 10 | 1 | -20 | -4
CC(C)(C)S(=O)c1cccs1 (stereo not given) | 1 | -2 | 1 | -17 | -16
O=S1(=O)CCN2N=C(C34CC5CC(CC(C5)C3)C4)SC2=N1 | -8 | -12 | 1.1 | -23 | -3
COc1cccc(-c2nc(SCC(=O)Nc3nc(-c4ccccc4)c(C)s3)[nH]c(=O)c2C#N)c1 | 2 | 58* | 1 | 0 | 1
CN1CCN(CCC(=O)N2c3ccccc3Sc3ccc(C(F)(F)F)cc32)CC1 | -2 | 0 | 1 | -6 | 9
O=C(Nc1scc(-c2ccc(F)cc2)c1C(=O)O)c1ccco1 | -1 | 35* | 1 | 4 | -17
Cc1ccccc1NC(=O)c1cc2c(C)nc3ccccc3c2o1 | -3 | 16 | 1 | -7 | 14
CCOC(=O)c1oc2cccc(OCC(O)CNC(C)C)c2c1C (stereo not given) | -6 | -14 | 1.1 | -7 | 69*
O=[N+]([O-])c1ccc(Nc2nc(NC3CCCCC3)nc(N3CCCC3)n2)cc1 | -1 | -9 | 1 | -6 | 77*
COC(=O)CP(=O)(c1ccccc1)c1ccccc1 | -5 | 5 | 1.1 | -13 | 69*
CN(C)c1cc[n+](CC(=O)c2ccc(-c3ccccc3)cc2)cc1 | -4 | 8 | 1 | -4 | 73*
O=C1c2ccccc2CC1(Cc1ccccc1)Cc1ccccc1 | -2 | 2 | 1 | -10 | 73*
O=C(C1=C[C@H](C2CC2)C[C@H](OCc2ccc(CO)cc2)O1)N1CCN(Cc2ccc3c(c2)OCO3)CC1 | -5 | -2 | 1.1 | -12 | -5
CC(=O)NC/C(C)=N\Nc1ccc([N+](=O)[O-])cc1 | 15 | -22 | 0.8 | -1 | 78*
CCOc1ccccc1C(=O)Nc1cc(OC)ccc1OC | -5 | -9 | 1.1 | -8 | 63*
Cc1ccc(NCc2nc3ccccc3n2CCOc2ccccc2)cc1 | 2 | 14 | 1 | -115 | 63*
COCCCn1c(C)csc1=Nc1cccnc1 | -1 | -5 | 1 | -1 | -7
Cc1c(Br)c(=O)oc2c(Br)c(O)c(O)cc12 | 2 | -33 | 1 | 50* | 5
CCN(CCCCCN(C)C)Cc1cc2ccccc2o1 | -5 | -8 | 1.1 | 0 | -8
c1ccc(CC2CCN(c3nnnn3-c3ccccc3)CC2)cc1 | -3 | -6 | 1 | -6 | 62*
CCSc1cc(N2CCCC2)nc(-c2ccc(C)cc2)n1 | -6 | 5 | 1.1 | -4 | -10
